Measured values as given in ChEMBL document CHEMBL4350999, “Enhanced tumor retention of NTSR1-targeted agents by employing a hydrophilic cysteine cathepsin inhibitor” (Eur J Med Chem, 2019).

Assay: Drug uptake in pancreas of SCID mouse xenografted with human HT-29 cells using 177Lu labelled compound at 0.37 MBq/mouse, iv co-treated with D-lysine at 40 mg/kg measured at 24 hrs by gamma counter analysis
Type: ADME, organism-based
Settings: in vivo
In short: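 Female SCID mice bore s.c. HT-29 xenografts (5 × 10^6 cells in Matrigel, about 80 mm3). D-lysine 40 mg/kg was co-injected i.v. with 10 μCi (0.37 MBq) of purified 177Lu-conjugate. Tissues were harvested at 24 h, weighed and gamma-counted, reported as %ID/g; mean ± SD, n = 5.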

## Cc1cc(O)cc(C)c1C[C@H](NC(=O)[C@@H]1CCCN1C(=O)[C@H](CCCNC(=N)N)NC(=O)[C@H](CCCNC(=N)N)N(C)C(=O)[C@@H]1CCCN1C(=O)[C@H](CCCCN)NC(=O)[C@@H](CO)NC(=O)[C@@H](CO)NC(=O)[C@@H](CO)NC(=O)[C@H](Cc1cn(CCNC(=O)[C@H](CCCNC(=N)N)NC(=O)[C@H](CC(C)C)NC(=O)C2OC2C(=O)O)nn1)NC(=O)CN1CCN(CC(=O)O)CCN(CC(=O)O)CCN(CC(=O)O)CC1)C(=O)N[C@H](C(=O)N[C@@H](CC(C)C)C(=O)O)C(C)(C)C (stereo partly specified)
  Drug uptake: 0.14 % ID/g
